Only some compounds are listed: those with a hit (about 4% of all), similar ones and a draw of the others.
TAAR1 antagonist: human TAAR1 antagonism; hit rate 1.5% among 360,000; CHO RD-HGA16 TAAR1, Fluo-8 calcium fluorescence, antagonist; inhibition, % at 3 µM; Q96RJ0;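 active = inhibition above a per-plate cutoff, the mean inhibition of test compounds on that plate plus 3 SD, cut at about 49% in these data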;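 note: 0% = DMSO plus EC80 beta-PEA response and 100% = DMSO alone without agonist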
Target sequence (Q96RJ0 whole entry, looked up): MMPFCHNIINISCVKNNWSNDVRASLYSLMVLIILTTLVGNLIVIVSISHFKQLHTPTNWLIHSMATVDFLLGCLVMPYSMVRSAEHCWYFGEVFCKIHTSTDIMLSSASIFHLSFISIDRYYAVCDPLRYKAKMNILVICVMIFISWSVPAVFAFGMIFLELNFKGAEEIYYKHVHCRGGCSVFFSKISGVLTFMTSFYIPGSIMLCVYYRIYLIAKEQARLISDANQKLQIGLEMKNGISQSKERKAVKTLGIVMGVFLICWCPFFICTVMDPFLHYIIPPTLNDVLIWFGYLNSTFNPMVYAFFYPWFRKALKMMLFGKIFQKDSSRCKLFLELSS
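System: CHO RD-HGA16 cells bearing hTAAR1. Reagent: EC80 β-phenethylamine stimulus. Schedule: seeding 17-24 h prior, 75-min 37 °C, 30-min RT dye loading. Signal: Fluo-8 intracellular calcium dye fluorescence, real-time kinetic reads. Read-out: % inhibition from peak post-agonist over basal fluorescence ratio. Benchmarks: vehicle wells and EC80 agonist wells. Replicates: n of 1.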
OX1R antag-1: blocks the human orexin 1 receptor; O43613; CHO/OX1R cells, Fluo-8 calcium fluorescence, orexin A; inhibition, % at 5 µM; hit rate 0.43% among 330,000;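 active = inhibition above its plate's threshold, mean inhibition of all tested compounds on the plate plus 3 SD, cut at about 37% in these data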;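 note: 0% = orexin A challenge wells and 100% = SB-334867-A antagonist wells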
TAAR1 agonist: agonists of human TAAR1; Q96RJ0; CHO RD-HGA16 TAAR1, Fluo-8 calcium fluorescence; vehicle wells 0%, saturating PEA agonist 100%; activation, % at 3 µM; hit rate 0.99% among 360,000;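 active = activation above the mean activation of all test compounds in the run plus 3 SD, cut at about 38% in these data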
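System: CHO-derived RD-HGA16 cells with stable Gα16 and human TAAR1 / Times: 17-24 h plating, Fluo-8 75 min 37 °C, 30 min RT / Technique: calcium-sensitive Fluo-8 signal, excitation 470-495, emission 515-575 nm / Measure: % activation relative to PEA EC100 response / Benchmarks: DMSO and PEA EC100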
OX1R antag-2: OX1R (human) antagonism; O43613; OX1R-expressing cells, FRET antagonist read-out; inhibition, % at 6.6 µM; hit rate 1.8% among 330,000; in the data active = inhibition mostly above about 38%, no sharp cut-off; inactive = mostly below about 40%;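 note: 0% = agonist challenge alone and 100% = reference antagonist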
CHO parental Ca: counter-screen: ATP calcium response change in parental CHO cells. parental CHO-K1, ATP-induced calcium, Fluo-8 fluorescence. inhibition, % at 5.6 µM. hit rate 0.63% among 330,000;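 active = inhibition above that plate's mean sample inhibition plus 3 SD, cut at about 26% in these data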;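 note: 0% = ATP-challenged DMSO wells and 100% = DMSO wells without ATP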
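Material – parental CHO cells · Reagent – ATP stimulus · Compound – single nominal dose of 5.6 µM per compound · Detection – Fluo-8 fluorescence · Read-out basis – percent inhibition of calcium signal · Controls – ATP-challenged DMSO wells low, unchallenged DMSO wells high · Repeats – no replicates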
TAAR1 ag confirm: human TAAR1 agonism, confirmed; hit rate 82% among 2,400; CHO RD-HGA16 TAAR1, Fluo-8 calcium fluorescence; scaled: DMSO 0%, maximal phenethylamine 100%; AID 651783; activation, % at 3 µM; shares compounds with TAAR1 agonist;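 active = activation above a cutoff set at the run's mean compound activation plus 3 SD, cut at about 39% in these data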
Ga16 ag counter: nonselective agonist in parental cells, TAAR1 agonist counter-screen; shares compounds with TAAR1 agonist; CHO-Ga16 parental, Fluo-8 calcium fluorescence; normalized to maximal ATP response, DMSO zero; activation, % at 3 µM; hit rate 50% among 2,400; AID 651787;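 active = activation above the run cutoff, the mean activation over all tested wells plus 3 SD, cut at about 12% in these data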;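 note: 0% = DMSO wells and 100% = maximal ATP response on the peak over basal ratio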
TAAR1 desensitize: human TAAR1 agonist that also desensitizes the receptor | hit rate 46% among 2,400 | CHO RD-HGA16 hTAAR1, Fluo-8 calcium, beta-PEA response inhibition | inhibition, % at 3 µM | shares compounds with TAAR1 agonist | AID 651951;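 active = inhibition above the run cutoff, the mean inhibition of all test compounds plus 3 SD, cut at about 49% in these data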;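 note: beta-PEA stimulus applied at its EC80; loss of beta-PEA calcium signal after compound pretreatment read as receptor desensitization; 0% = DMSO with beta-PEA at EC80 and 100% = DMSO alone without agonist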
Ga16 antag count: nonselective Ga16 antagonism, counter-screen; shares compounds with TAAR1 agonist; hit rate 39% among 2,400; CHO-Ga16 ATP-induced calcium, Fluo-8 fluorescence; inhibition, % at 3 µM;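 active = inhibition above the plate's mean compound inhibition plus 3 SD, computed per plate, cut at about 22% in these data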;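 note: 0% = EC80 ATP with DMSO and 100% = DMSO wells without ATP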
Starred values were filed as active, the others as inactive; . = no result shown.

SMILES	TAAR1 antagonist	OX1R antag-1	TAAR1 agonist	OX1R antag-2	CHO parental Ca	TAAR1 ag confirm	Ga16 ag counter	TAAR1 desensitize	Ga16 antag count
O=C(CCc1c[nH]c2ccccc12)Nc1ccc(Nc2cccnc2)cc1	29	.	4	.	.	.	.	.	.
O=C(N[C@@H](Cc1cccnc1)C(=O)N1CCC[C@H]1C(=O)NCCc1ccccc1Cl)C1CCCC1	73*	.	80*	.	.	80*	-1	86*	2
CCOc1ccc(NS(=O)(=O)c2ccc(SC)cc2)cc1	5	-6	14	12	-16	.	.	.	.
COc1ccc(Cc2nnc(NC(=O)CSc3ccc(Cl)cc3)s2)cc1OC	35	.	87*	.	.	75*	42*	36	20
COC(=O)c1ccc(NC(=O)c2nc(S(=O)(=O)Cc3cccc(C)c3)ncc2Cl)cc1	17	45	-1	21	28	.	.	.	.
O=C(COc1c(Cl)cc(Cl)cc1Cl)c1ccc(Cl)cc1	-29	-6	1	0	2	.	.	.	.
CC1(c2ccc(OC(F)F)cc2)NC(=O)N(CC(=O)Nc2ccc(OC(F)F)cc2)C1=O (stereo not given)	83*	53*	103*	-5	36*	97*	46*	82*	56*
Cc1cc(Br)ccc1NS(=O)(=O)c1c(C)[nH]c(=O)[nH]c1=O	-39	-4	2	1	-8	.	.	.	.
CCc1ccccc1NC(=O)N1CCc2ccccc2C1	55*	.	80*	.	.	96*	4	82*	2
O[C@@H](Cc1ccccc1)[C@@H](/C=C/c1ccccc1)NCCc1ccccc1	36	.	53*	.	.	90*	18*	48	24*
CCCCCCCCCCCCN1CCSCCS1(=O)=O	-20	.	4	.	.	.	.	.	.
O=C1NCCOC(=O)[C@H](Cc2ccc(F)cc2)CC/C=C/C[C@H]1CC(=O)N(CCO)Cc1ccccc1	13	-29	1	8	-20	.	.	.	.
CCOc1ccc(N/C(N)=N/c2nc(C)cc(C)n2)cc1	97*	58*	70*	0	49*	51*	39*	93*	81*
COCc1ccc(CN2CCC(C(=O)Nc3cccc(-c4cscn4)c3)CC2)o1	-18	-31	3	-5	-34	.	.	.	.
COC(=O)C1=C(C)N(Cc2ccccc2C(F)(F)F)C(=NCc2ccc3c(c2)OCO3)NC1CCc1ccccc1 (stereo not given)	14	.	17	.	.	.	.	.	.
COC(=O)[C@]12CCCCC=C1N(Cc1ccco1)C(=O)[C@H](CC(=O)NCCc1ccccc1OC)C2	9	.	51*	.	.	31	3	26	20
COc1cc(C(=O)NN=C2c3ccccc3-c3ccccc32)cc(OC)c1OC	9	.	4	.	.	.	.	.	.
CC1CCc2c(sc3nc(CSc4ncn[nH]4)[nH]c(=O)c23)C1 (stereo not given)	-4	-19	0	27	-2	.	.	.	.
CCCCC(=O)NNC(=S)NC(=O)c1ccc(C)cc1	36	-6	98*	4	-1	83*	82*	38	40*
CCc1cccc(Nc2cc(C)n(-c3cccc(CC)c3)c(=O)c2)c1	-10	.	2	.	.	.	.	.	.
Fc1ccc(NC(=S)N2CCc3ccccc3C2)c(F)c1	18	-1	43*	29	-4	72*	13*	21	4
CCC(=O)NNC(=O)c1cc(COc2cc(Cl)cc(Cl)c2)on1	19	-5	55*	-2	-14	40*	21*	21	16
c1ccc(CCNc2ncnc3nc[nH]c23)cc1	33	-5	71*	19	2	89*	9	82*	18
Cc1cc(N(C)C)nc(Nc2ccccc2)n1	87*	-24	92*	5	-25	108*	1	99*	1
COc1ccccc1CN1CCNC(=O)C1CC(=O)O (stereo not given)	15	-3	5	12	-13	.	.	.	.
SMILES	TAAR1 antagonist	OX1R antag-1	TAAR1 agonist	OX1R antag-2	CHO parental Ca	TAAR1 ag confirm	Ga16 ag counter	TAAR1 desensitize	Ga16 antag count
COC(=O)c1cc2c(c3c4ccccc4n(S(=O)(=O)c4cccc(C)c4)c13)C(=O)N(Cc1ccc(N(C)C)cc1)C2	-1	.	0	.	.	.	.	.	.
Cc1ccc(S(=O)(=O)NC2=C(N3CCN(c4ccccc4F)CC3)C(=O)c3ccccc3C2=O)cc1	0	-32	3	48	-10	.	.	.	.
COc1ccc(CN2CCNC(=O)C2CC(=O)NC2Cc3ccccc3C2)c(OC)c1 (stereo not given)	-26	-8	46*	5	-17	54*	7	-5	1
CCCCCCCCN1C(=O)[C@@H](CC(=O)NCCc2ccccc2OC)C[C@@]2(C(=O)OC)C1=C[C@H](C1CCCC1)O[C@@H]2C	28	.	62*	.	.	72*	3	64*	9
CC(C)CCCCCCCCc1cccc(O)c1C(=O)O	98*	.	130*	.	.	114*	89*	104*	92*
COc1ccc(CC(N)c2csc(Nc3cccc(OC)n3)n2)cc1 (stereo not given)	26	.	61*	.	.	71*	30*	35	29*
Cn1ccnc1C1CCCCN1C(=O)c1cc(COc2ccc(F)cc2F)on1 (stereo not given)	-17	-21	56*	8	-4	8	3	13	8
O=C(NNC(=S)NC(=O)c1sc2ccccc2c1Cl)c1ccc(Cl)cc1	50*	1	91*	3	-3	163*	141*	106*	103*
CCOc1ccc(C(CCc2ccccc2)NC(=O)c2ccccc2F)cc1OCC (stereo not given)	-20	-25	8	22	-12	.	.	.	.
O=C(c1ccco1)N1CCN(S(=O)(=O)c2ccccc2)CC1	-13	-10	2	-4	-9	.	.	.	.
Cc1cc(C)c(C(=O)OCC(=O)NC(=O)c2ccccc2)c(C)c1	70*	-30	58*	19	-13	6	6	46	34*
CCc1ccccc1NC(=O)Nc1ccc2c(c1)OCO2	43	-16	64*	29	3	2	5	3	9
CC(C)NC(=O)Nc1ccc2c(c1)C(=O)N([C@H](C)CO)C[C@H](C)[C@@H](CN(C)S(=O)(=O)c1cn(C)cn1)O2	-23	0	1	3	-5	.	.	.	.

High-throughput results (PubChem BioAssay)
